The record followed here is ChEMBL document CHEMBL2163314, “Potent aminocyclitol glucocerebrosidase inhibitors are subnanomolar pharmacological chaperones for treating gaucher disease” (J Med Chem, 2012).

Activity calls are given as the source filed them. No cut-off for these calls is given here. Bounds are passed on as bounds.

The target in assay [1] is T1, Alpha-galactosidase A (Homo sapiens) (UniProt P06280).
T1 sequence (whole entry): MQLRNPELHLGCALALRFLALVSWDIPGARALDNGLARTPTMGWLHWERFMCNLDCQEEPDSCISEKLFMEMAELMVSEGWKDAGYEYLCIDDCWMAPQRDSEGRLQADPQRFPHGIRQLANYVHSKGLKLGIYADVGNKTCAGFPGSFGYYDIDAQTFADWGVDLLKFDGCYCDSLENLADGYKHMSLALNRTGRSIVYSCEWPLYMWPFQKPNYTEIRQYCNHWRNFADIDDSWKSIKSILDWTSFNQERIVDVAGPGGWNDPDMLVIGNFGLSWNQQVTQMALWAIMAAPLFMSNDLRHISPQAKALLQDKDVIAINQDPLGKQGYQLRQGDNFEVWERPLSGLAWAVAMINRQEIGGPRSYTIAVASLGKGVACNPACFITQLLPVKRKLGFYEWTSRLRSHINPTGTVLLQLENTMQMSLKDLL
As to the kind of experiment: Inhibition of lysosomal alpha-galactosidase in human fibroblast at 50 uM after 24 hrs. The method, boiled down: (§1)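 Wild-type human fibroblasts (DMEM, 10% FBS, passages 14–30) were plated overnight, then exposed to compound in fresh medium for 24 h at 37 °C, 5% CO2. Lysosomal enzyme activity was then assayed in intact monolayers after the medium was removed. Triplicate determinations.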

In assay [2] the target is Lysosomal alpha-glucosidase (Homo sapiens) (UniProt P10253). As to the kind of experiment: Inhibition of lysosomal alpha-glucosidase in human fibroblast at 50 uM after 24 hrs. A digest of the protocol: as §1
For assay [3], the target named is T2, Lysosomal acid glucosylceramidase (Homo sapiens, UniProt P04062).
T2 sequence (P04062 whole entry): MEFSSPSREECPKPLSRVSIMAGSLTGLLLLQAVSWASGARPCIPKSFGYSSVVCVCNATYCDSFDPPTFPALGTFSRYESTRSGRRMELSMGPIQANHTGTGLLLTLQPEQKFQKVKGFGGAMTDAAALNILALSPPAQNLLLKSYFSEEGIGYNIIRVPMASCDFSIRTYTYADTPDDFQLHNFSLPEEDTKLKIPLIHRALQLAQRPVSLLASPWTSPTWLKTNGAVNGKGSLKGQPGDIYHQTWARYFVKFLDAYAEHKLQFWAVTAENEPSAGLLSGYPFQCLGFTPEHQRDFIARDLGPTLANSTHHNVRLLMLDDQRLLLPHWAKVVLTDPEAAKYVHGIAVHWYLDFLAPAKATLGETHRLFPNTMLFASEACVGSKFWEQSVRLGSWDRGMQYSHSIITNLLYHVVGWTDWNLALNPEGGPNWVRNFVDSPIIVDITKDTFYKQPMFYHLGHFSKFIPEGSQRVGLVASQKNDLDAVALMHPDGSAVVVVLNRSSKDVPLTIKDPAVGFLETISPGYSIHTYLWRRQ
Kind of assay: Competitive inhibition of recombinant Imiglucerase using 4-methylumbelliferyl-beta-D-glucopyranoside as substrate preincubated for 30 mins before substrate addition at pH 5.2 by Lineweaver-Burk plot assay.

Assay [4] addresses T2, Lysosomal acid glucosylceramidase. Kind of assay: Binding affinity to recombinant imiglucerase using 4-methylumbelliferyl-beta-D-glucopyranoside as substrate preincubated for 30 mins before substrate addition by Lineweaver-Burk plot assay.
The target is the same in assay [5]. As to the kind of experiment: Binding affinity to recombinant imiglucerase using 4-methylumbelliferyl-beta-D-glucopyranoside as substrate preincubated for 30 mins before substrate addition by Dixon plot assay.
Assay [6] deals with T3, Lysosomal acid glucosylceramidase (Homo sapiens) (UniProt P04062).
T3 sequence (whole entry): T2 sequence (P04062 whole entry)
As to the kind of experiment: Inhibition of lysosomal beta-glucosidase in human fibroblast using 4-methylumbelliferyl-beta-D-glucopyranoside as substrate preincubated at 5 uM for 24 hrs before substrate addition measured after 2 hrs by fluorimetry. A digest of the protocol:
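Wild-type human fibroblasts (DMEM, 10% FBS; passages 14–30) plated overnight, then compound in fresh medium for 24 h at 37 °C, 5% CO2. Intact washed monolayers given PBS plus 200 mM acetate pH 4.0 and 5 mM 4-MU-β-glucoside, 37 °C for 2 h. Stopped by lysis in glycine/NaOH pH 10.6. Fluorescence at 355/460 nm; triplicate.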

For assay [7], the target named is T4, Non-lysosomal glucosylceramidase (Mus musculus) (UniProt Q69ZF3).
T4 sequence (whole entry): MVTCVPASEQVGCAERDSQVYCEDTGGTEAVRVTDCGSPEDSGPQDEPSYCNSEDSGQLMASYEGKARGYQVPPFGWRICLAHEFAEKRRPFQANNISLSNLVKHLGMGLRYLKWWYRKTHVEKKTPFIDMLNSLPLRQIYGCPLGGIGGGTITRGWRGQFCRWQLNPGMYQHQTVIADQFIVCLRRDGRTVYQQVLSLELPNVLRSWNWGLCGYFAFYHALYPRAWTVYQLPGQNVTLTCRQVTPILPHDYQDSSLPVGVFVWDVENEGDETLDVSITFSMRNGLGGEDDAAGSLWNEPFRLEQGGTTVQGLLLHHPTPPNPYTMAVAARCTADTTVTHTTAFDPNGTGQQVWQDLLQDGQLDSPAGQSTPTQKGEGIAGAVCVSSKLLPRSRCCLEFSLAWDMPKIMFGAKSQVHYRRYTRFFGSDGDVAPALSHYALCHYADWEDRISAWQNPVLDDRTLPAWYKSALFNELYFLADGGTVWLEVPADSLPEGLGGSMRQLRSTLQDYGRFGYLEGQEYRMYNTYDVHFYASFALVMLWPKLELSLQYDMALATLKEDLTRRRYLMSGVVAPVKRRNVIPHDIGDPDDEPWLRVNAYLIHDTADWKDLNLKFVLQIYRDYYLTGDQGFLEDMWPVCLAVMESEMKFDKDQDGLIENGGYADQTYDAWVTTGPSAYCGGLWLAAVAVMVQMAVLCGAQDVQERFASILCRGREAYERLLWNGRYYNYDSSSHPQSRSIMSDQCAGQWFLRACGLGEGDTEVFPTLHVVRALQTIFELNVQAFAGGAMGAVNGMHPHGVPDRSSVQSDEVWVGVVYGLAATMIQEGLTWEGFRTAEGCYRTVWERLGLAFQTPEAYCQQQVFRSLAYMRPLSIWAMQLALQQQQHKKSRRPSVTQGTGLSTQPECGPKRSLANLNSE
As to the kind of experiment: Inhibition of GBA2 activity in mouse tissue homogenate at 50 uM. A digest of the protocol: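 Mouse tissue homogenates were used to separate nonlysosomal GBA2 from lysosomal GCase β-glucosidase activity. Compounds were screened at 50 and 5 μM with 3 mM substrate. Two independent experiments, each run in duplicate.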

A further assay concerns Saccharomyces cerevisiae. As to the kind of experiment: Inhibition of bakers yeast alpha-glucosidase at100 uM.
Another assay concerns Oryza sativa. Kind of assay: Inhibition of rice alpha-glucosidase at 100 uM.
A further assay relates to Prunus dulcis. Kind of assay: Inhibition of almond beta-glucosidase at 100 uM.
The target in assay [8] is Alpha-galactosidase (Coffea arabica) (UniProt Q42656). Kind of assay: Inhibition of green coffee beans alpha-galactosidase at 100 uM.
Chain of Alpha-galactosidase (Coffea arabica) (Q42656 16-378 limits assumed): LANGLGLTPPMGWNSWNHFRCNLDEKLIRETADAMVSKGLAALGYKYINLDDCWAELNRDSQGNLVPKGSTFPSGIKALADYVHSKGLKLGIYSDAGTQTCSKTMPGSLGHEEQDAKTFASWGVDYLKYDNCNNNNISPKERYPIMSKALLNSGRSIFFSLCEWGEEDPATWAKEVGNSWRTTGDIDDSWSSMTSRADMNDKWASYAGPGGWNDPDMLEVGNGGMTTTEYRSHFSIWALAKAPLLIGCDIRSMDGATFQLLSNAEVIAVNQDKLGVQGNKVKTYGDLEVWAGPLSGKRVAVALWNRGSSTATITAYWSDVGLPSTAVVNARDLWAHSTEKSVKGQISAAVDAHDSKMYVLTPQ

`CCCCCCCCCN[C@H]1[C@H](O)[C@@H](O)[C@H](O)[C@@H](O)[C@H]1OC.Cl`: the inhibition entry (in [1]; in assay [2]; with Saccharomyces cerevisiae; with Oryza sativa; in the assay on Prunus dulcis; in assay [8]) was “inactive” throughout. In addition, the concentration for half-maximal inhibition (IC50) in assay [3] worked out at 130 nM. Moreover, the Ki in [4] and in assay [5] was 53 nM throughout. In addition, the inhibition in assay [6] is above 39%. In addition, the inhibition entry in assay [7] was “Active”.
Regarding `CCCCCCCCCO[C@H]1[C@@H](N)[C@H](O)[C@@H](O)[C@H](O)[C@H]1O.Cl`, the inhibition result (in assay [1]; in [2]; in the assay on Saccharomyces cerevisiae; in the assay with Oryza sativa; in the assay with Prunus dulcis; in [8]) was “inactive” throughout. The half-inhibitory concentration (IC50) in [3] was determined as 450 nM. The inhibitory constant (Ki) in assay [4] and in assay [5] was 130 nM throughout. Also, the inhibition in [6] was above 39%. Besides, in assay [7], the inhibition entry was “Active”.
`CCCCCCCCCN[C@H]1[C@H](O)[C@@H](O)[C@H](O)[C@@H](O)[C@@H]1O`: the inhibition entry (in assay [1]; in [2]; with Saccharomyces cerevisiae; in the assay on Oryza sativa; with Prunus dulcis; in assay [8]) was “inactive” each time. Besides, the half-maximal inhibitory concentration (IC50) in assay [3] was found to be 3900 nM. The Ki in assay [4] and in [5] was 1900 nM in each case. Further, in [7], the inhibition entry was “Active”.
As to `CCCCCCCCCN[C@H]1[C@H](O)[C@@H](O)[C@H](O)[C@@H](O)[C@@H]1OCCCCCCCCC.Cl`, in [3], the concentration for half-maximal inhibition (IC50) was determined as 670 nM. For the same compound, the Ki in assay [4] and in assay [5] was 280 nM throughout. This compound also yielded an inhibition in assay [6] above 39%. Also, the inhibition result in [7] was “Active”. Also, the inhibition entry (in the assay on Saccharomyces cerevisiae; in the assay with Oryza sativa; with Prunus dulcis; in assay [8]) was “inactive” in each case.
On to `CCCCCCCCCN[C@H]1[C@H](O)[C@@H](O)[C@H](O)[C@@H](O)[C@@H]1OC.Cl`, for which the inhibition entry (in [1]; in assay [2]; in the assay with Saccharomyces cerevisiae; in the assay with Oryza sativa; with Prunus dulcis; in assay [8]) was “inactive” throughout. Besides, in assay [3], the IC50 is 4400 nM. Also, the Ki in assay [4] and in [5] was 1580 nM throughout. Also, the inhibition result in [7] is “Active”.
For the compound `CCCCCCCCCN[C@@H]1[C@H](O)[C@@H](O)[C@H](O)[C@@H](O)[C@@H]1O`, the inhibition entry (in assay [1]; in assay [2]; in the assay on Saccharomyces cerevisiae; in the assay with Oryza sativa; in the assay on Prunus dulcis; in assay [8]) was “inactive” each time. The IC50 in assay [3] was determined as 52600 nM. In addition, the Ki in assay [4] and in assay [5] was 17900 nM each time. Moreover, the inhibition in assay [7] amounted to 92%.
`CCCCCCCCCN[C@@H]1[C@H](O)[C@H](O)[C@@H](O)[C@H](O)[C@H]1O.Cl`: the inhibition entry (in assay [1]; in [2]; in the assay on Saccharomyces cerevisiae; in the assay with Oryza sativa; with Prunus dulcis; in [8]) was “inactive” in each case. For the same compound, the IC50 in [3] is 80 nM. The Ki in assay [4] and in [5] was 32 nM each time. This compound gave an inhibition in assay [6] above 39%. Further, in assay [7], the inhibition entry is “Active”.
On to `CCCCCCCCCN(CCCCCCCCC)[C@@H]1[C@H](O)[C@H](O)[C@@H](O)[C@H](O)[C@H]1O.Cl`, for which the IC50 in [3] amounted to 1720 nM. Besides, the Ki in [4] and in assay [5] was 820 nM each time. In assay [6], this compound showed an inhibition above 39%. For the same compound, the inhibition entry in assay [7] is “Active”. The inhibition result (in the assay on Saccharomyces cerevisiae; in the assay on Oryza sativa; with Prunus dulcis; in assay [8]) was “inactive” in each case.
As to `CCCCCCCCCN[C@H]1[C@H](O)[C@@H](O)[C@H](O)[C@@H](O)[C@H]1OCCCCCCCCC.Cl`, the concentration for half-maximal inhibition (IC50) in [3] worked out at 4 nM. Also, the Ki in assay [4] and in assay [5] was 1 nM throughout. The compound also had an inhibition in assay [6] above 39%. Moreover, the inhibition result in assay [7] is “Active”. For the same compound, the inhibition result (in the assay on Saccharomyces cerevisiae; with Oryza sativa; in the assay on Prunus dulcis; in assay [8]) was “inactive” in each case.
